L major viab: reduces viability of Leishmania major promastigotes. resazurin fluorescence viability. inhibition, % at 10 µM. AID 1063. actives 9% (n = 200,000); in the data active = inhibition above about 50%;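 note: promastigotes grown with compound for 44 hours at 28 °C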
Dynein cargo inh: dynein cargo transport inhibition | 3617.4 mouse cells, GR-EGFP nuclear translocation imaging; test concentration mostly 20 µM; stimulated with dexamethasone, 1 µM; stronger effect = lower value | actives 0.47% (n = 220,000) | z-score, hits read low;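 active = plate z-score of nuclear minus cytoplasmic receptor signal below a set negative limit, without overly bright fluorescence or cell loss, cut at about -3.5 in these data, passing the limit was not always enough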;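 note: z-score of nuclear minus cytoplasmic ring GR-EGFP intensity difference per well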
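Buffer or medium: tet-free medium with charcoal-stripped serum / Also added: dexamethasone agonist, 1.0 µM final, for 30 min / Timing: induction 48 h, compound 1 h, agonist 30 min / Measured by: high-content fluorescence imaging after fixation / Read-out: nuclear-to-cytoplasmic GR-EGFP distribution per well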
MT stabilize HCS: stabilizes microtubules in HeLa cells. HeLa tubulin immunostaining HCS, 24 h; share of cells brighter than vehicle mean+2SD. % tubulin-high responders, % at 10 µM. actives 0.83% (n = 200,000);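 active = plate Z-score above 3 for both tubulin-high and condensed-nucleus cell shares, with cell loss under 80%, at 10 µM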;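 note: anti alpha tubulin signal scored within the nucleus-defined area of each cell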
CHOP inhibitor: blocks CHOP induction under ER stress; CHO-K1 CHOP-promoter luciferase, tunicamycin-induced, 15-18 h; inhibition, % at 10 µM; actives 3.8% (n = 220,000); AID 2732;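 active = compounds that reduced the stress-induced luciferase reporter signal by more than about 70% of percent inhibition, limit read from the data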
Autophagy mod: modulators of autophagy | MEF GFP-LC3 puncta imaging; test concentration mostly 10 µM | calls only at 10 µM (by protocol) | actives 0.98% (n = 190,000);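 active = percentage of spot-positive cells more than 3 SD above its plate mean, without a fluorescence outlier flag or 80% toxicity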
b-catenin transl: modulators of beta-catenin nuclear translocation; nuclear translocation activity, % at 5 µM; actives 0.3% (n = 190,000); AID 1665; HeLa beta-catenin nuclear translocation, immunofluorescence imaging;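 active = nuclear translocation activity above 50% at 5 µM, with a well cell count of 50 or more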;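 note: per-cell ratio of nuclear to cytoplasmic median beta-catenin stain intensity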
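Assay system: human HeLa cells, native beta-catenin; doses: 5 µM primary, 0.02–20 µM confirmation; incubation: compound treatment 24 h, 37°C, 5% CO2; technique: fluorescence imaging of beta-catenin antibody stain plus DAPI; measure: % activation, nuclear-to-cytoplasmic median beta-catenin signal ratio per cell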
Large screens that a line does not name were inactive. An excerpt weighted towards active compounds, which were near 12% of everything screened.

CCc1ccccc1OCCCOc1ccc(OC)cc1	none
CNC(=S)N(CCc1c(C)[nH]c2ccc(OC)cc12)Cc1cccnc1	none
CCc1c(C(=O)Nc2ccncc2)csc1C	CHOP inhibitor 70.8
CCN(CC)c1nc2cc(C)ccc2cc1/C=C(\C#N)C(N)=O	none
COc1ccc(-c2nnc(-c3ccc(N)cc3)o2)cc1	L major viab 100 (no result: b-catenin transl)
COc1ccc(OC)c(NC(=O)CN(Cc2ccccc2)S(C)(=O)=O)c1	none
O=C(CN1C(=O)C(=O)N(Cc2ccco2)C1=O)NC1CCCCC1	none
CN(Cc1ccccc1)CC(O)COc1ccc(CNCCCOc2cccnc2)cc1 (centres undefined)	L major viab 91
CN(C[C@H](Cc1ccccc1)N(C[C@H](Cc1ccccc1)N(CC1(c2ccccc2)CC1)N=O)N=O)N=O	none
Cc1oc(-c2cccc(Cl)c2)nc1CN1CCCC(C(=O)NC(C)c2ccc3c(c2)OCCO3)C1 (centres undefined)	none (no result: b-catenin transl)
COc1ccc(/C=C\C(=O)CC(O)(c2ccccc2)C(F)(F)F)cc1 (centres undefined)	L major viab 100 (no result: b-catenin transl)
CCc1cccc2c(C(=O)COC(=O)c3ccc(O)cc3)c[nH]c12	CHOP inhibitor 87
O=C(CSc1ccc(Cl)cc1)Nc1cccc(NC(=O)c2ccco2)c1	L major viab 97
CCOC(=O)c1ccccc1NC(=O)c1cn(-c2ccc(C)c(C)c2)c(=O)c2ccccc12	L major viab 98.2
CCC1=Nc2cc(C(=O)NCc3ccco3)ccc2Sc2ccc(Cl)cc21	L major viab 68
O=C(COC(=O)CNC(=O)c1ccco1)NCc1ccc(F)cc1	none
CC(C)CCNC(=S)Nc1ccccn1	L major viab 68
Cc1cc(=O)oc2cc(NC(=O)C3CCCC3)ccc12	L major viab 100.5
COC(=O)c1ccccc1S(=O)(=O)N1Cc2cc([N+](=O)[O-])ccc2Oc2ccccc21	L major viab 86
COc1ccc(S(=O)(=O)n2nc(OC(=O)C3CCCCC3)cc2N)cc1	CHOP inhibitor 74
O=C(CCC(=O)c1cccs1)Nc1ccc(F)c(F)c1F	none (no result: b-catenin transl)
O=C(Oc1ccc(C(=S)N2CCC(O)CC2)cc1)c1ccc(Cl)cc1	none
O=C(Nc1c2ccccc2nc2ccccc12)C(Cl)(Cl)Cl	L major viab 100 (no result: b-catenin transl)
COc1ccccc1C1CC(c2ccccc2)Nc2ncnn21 (centres undefined)	none
COc1ccc2cc(C(c3nnnn3Cc3ccccc3)N3CCCCCC3)c(=O)[nH]c2c1 (centres undefined)	none (no result: CHOP inhibitor)
CCC(=O)Nc1cc(C(=O)O)ccc1Sc1ccccc1	none
Cc1ccc(CSc2nccc(-c3c(C)nc4ccccn34)n2)cc1	b-catenin transl 55 (no result: L major viab, MT stabilize HCS, Autophagy mod)
CCN(CC)CCNC(=O)c1c(C)n(-c2ccccc2)c2cc(Br)c(OC)cc12	L major viab 101, Autophagy mod active
O=C(COC(=O)c1c2c(nc3ccccc13)CCCC2)Nc1ccc2c(c1)OCO2	L major viab 59
COc1ccc(-c2cnnn2-c2ccc(NC(=O)c3ccc(S(=O)(=O)N4CCCCC4)cc3)cc2)cc1OC	L major viab 96.1, CHOP inhibitor 77.6
Cc1ccc2cc(C(c3nnnn3C3CCCC3)N3CCN(c4ccccc4)CC3)c(=O)[nH]c2c1 (centres undefined)	L major viab 76
CCC(=O)N(C1=C(NC(C)C)C(=O)c2ccccc2C1=O)C(C)C	none
CC1CCCCC1NCc1cccc([N+](=O)[O-])c1 (centres undefined)	L major viab 83.0
CN(C)C/C(Cl)=C(\Cl)c1ccccc1	CHOP inhibitor 77
Cc1ccc(N2C(=O)C3C4C=CC(CNC(=S)Nc5cccc(Cl)c5)(O4)C3C2=O)cc1 (centres undefined)	L major viab 79.1
CC(=O)NS(=O)(=O)c1ccc(NC(=O)c2ccc3c(c2)C(=O)N(CCC(C)C)C3=O)cc1	none (no result: b-catenin transl)
CCc1cc(CN2CCOCC2)c(NC(=O)c2ccccc2)s1	none
CSCCC(NC(=O)c1ccccc1)C(=O)OCC(=O)Nc1ccc(C)c(Cl)c1 (centres undefined)	CHOP inhibitor 82
CCCCC1=CC2=C(c3ccco3)C(=O)C(C)(OC(=O)c3ccc(OC)cc3)C(=O)C2=CN1CCOC (centres undefined)	none (no result: L major viab, MT stabilize HCS, Autophagy mod)
O=C(Nc1cccnc1)c1c(O)c2cccc3c2n(c1=O)CC3	CHOP inhibitor 80
O=C(CNc1cc(S(=O)(=O)N2CCCC2)ccc1OCC(F)(F)F)Nc1cccc(C(F)(F)F)c1	L major viab 95
Cn1c(-c2cccc([N+](=O)[O-])c2)cnc1NCc1cccc([N+](=O)[O-])c1	none
Cc1ccc(S(=O)(=O)Nc2cc3c(C(=O)Nc4ccccc4)c(C)oc3c3ccccc23)cc1	L major viab 61
CCCN(CCC)C(=O)C1CC(=O)OC12CCCCC2 (centres undefined)	none
